Reference: ChEMBL document CHEMBL1158182, “Antifungal activity of chalcones: a mechanistic study using various yeast strains” (Eur J Med Chem, 2008)

What was measured:
Type in all cases: functional
Ogataea angusta [1] = assay: Antifungal activity against Hansenula polymorpha M2 with met2 genotype by agar dilution method
Method in brief: (§1)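 H. polymorpha strains were tested by agar dilution on rich YPD agar at 37 °C. Compound stocks in 96% EtOH were mixed into the medium to give […]. Cells were suspended in water, serially diluted to 10^9, 10^7, 10^5 and 10^3 cells/ml, and applied to the agar with a metal replicator. MIC was read from growth.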

Kluyveromyces lactis [2] = assay: Antifungal activity against Kluyveromyces lactis 1-6A with MATalpha uraA lys arg genotype by agar dilution method
Method in brief: (§2)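 S. cerevisiae and K. lactis strains were tested by agar dilution on rich YPD agar at 30 °C. Compound stocks in 96% EtOH were added to the medium to give […]. Cells were suspended in water, serially diluted to 10^9–10^3 cells/ml, and plated with a metal replicator. MIC was read from growth.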

Ogataea angusta [3] = assay: Antifungal activity against Hansenula polymorpha CD2 with ade1 leu2 cds2 genotype by agar dilution method; method in brief: as §1
Saccharomyces cerevisiae [4] = assay: Antifungal activity against diploid Saccharomyces cerevisiae 29a by agar dilution method; method in brief: as §2
Ogataea angusta [5] = assay: Antifungal activity against Hansenula polymorpha M4 with met4 genotype by agar dilution method; method in brief: as §1
Saccharomyces cerevisiae [6] = assay: Antifungal activity against haploid Saccharomyces cerevisiae 1169 by agar dilution method; method in brief: as §2
Ogataea angusta [7] = assay: Antifungal activity against Hansenula polymorpha D22 with arg1/arg1 ade1/ADE1 leu2/leu2 URA3/ura3 CYS1/cys1 genotype by agar dilution method; method in brief: as §1
Saccharomyces cerevisiae [8] = assay: Antifungal activity against haploid Saccharomyces cerevisiae 10560-6B by agar dilution method; method in brief: as §2
Ogataea angusta [9] = assay: Antifungal activity against Hansenula polymorpha CRD2 with leu2 CDR2 genotype by agar dilution method; method in brief: as §1
Saccharomyces cerevisiae [10] = assay: Antifungal activity against haploid Saccharomyces cerevisiae YSH1171 by agar dilution method; method in brief: as §2
Kluyveromyces lactis [11] = assay: Antifungal activity against Kluyveromyces lactis 2-19B with MATalpha ura lys arg genotype by agar dilution method; method in brief: as §2
Kluyveromyces lactis [12] = assay: Antifungal activity against Kluyveromyces lactis 2-18B with MATalpha metA1 ura3 leu2 genotype by agar dilution method; method in brief: as §2
Ogataea angusta [13] = assay: Antifungal activity against Hansenula polymorpha CD1 with ade1 leu2 cds1 genotype by agar dilution method; method in brief: as §1
Ogataea angusta [14] = assay: Antifungal activity against Hansenula polymorpha WT1 with ade1 ura3 genotype by agar dilution method; method in brief: as §1
Saccharomyces cerevisiae [15] = assay: Antifungal activity against haploid Saccharomyces cerevisiae 1S by agar dilution method; method in brief: as §2
Saccharomyces cerevisiae [16] = assay: Antifungal activity against haploid Saccharomyces cerevisiae Sigma 1278b by agar dilution method; method in brief: as §2
Ogataea angusta [17] = assay: Antifungal activity against Hansenula polymorpha MC1 with met2 cys1 genotype by agar dilution method; method in brief: as §1
Ogataea angusta [18] = assay: Antifungal activity against Hansenula polymorpha AS1 with arg1 gsh2delta genotype by agar dilution method; method in brief: as §1
Saccharomyces cerevisiae [19] = assay: Antifungal activity against haploid Saccharomyces cerevisiae 2180 by agar dilution method; method in brief: as §2
Saccharomyces cerevisiae [20] = assay: Antifungal activity against haploid Saccharomyces cerevisiae FY4 by agar dilution method; method in brief: as §2
Saccharomyces cerevisiae [21] = assay: Antifungal activity against diploid Saccharomyces cerevisiae 1a by agar dilution method; method in brief: as §2
Ogataea angusta [22] = assay: Antifungal activity against Hansenula polymorpha R3 with rgh3 genotype by agar dilution method; method in brief: as §1
Ogataea angusta [23] = assay: Antifungal activity against Hansenula polymorpha WT2 with ade1 met6 genotype by agar dilution method; method in brief: as §1
Ogataea angusta [24] = assay: Antifungal activity against Hansenula polymorpha AU05 with ade3 ura3 genotype by agar dilution method; method in brief: as §1
Ogataea angusta [25] = assay: Antifungal activity against Hansenula polymorpha CD3 with ade1 leu2 cds3 genotype by agar dilution method; method in brief: as §1
Ogataea angusta [26] = assay: Antifungal activity against Hansenula polymorpha 2b with arg1 ade1 leu2 genotype by agar dilution method; method in brief: as §1
Ogataea angusta [27] = assay: Antifungal activity against Hansenula polymorpha 2a with arg1 leu2 ura3 cys1 genotype by agar dilution method; method in brief: as §1
Saccharomyces cerevisiae [28] = assay: Antifungal activity against haploid Saccharomyces cerevisiae YSH1170 by agar dilution method; method in brief: as §2

Measured: MIC

O=C(/C=C/c1ccc(O)c(O)c1)c1ccccc1
> 40 µg/mL: Ogataea angusta [1] | Kluyveromyces lactis [2] | Ogataea angusta [3] | Saccharomyces cerevisiae [4] | Ogataea angusta [5] | Saccharomyces cerevisiae [6] | Ogataea angusta [7] | Saccharomyces cerevisiae [8] | Ogataea angusta [9] | Saccharomyces cerevisiae [10] | Kluyveromyces lactis [11] | Kluyveromyces lactis [12] | Ogataea angusta [13] | Ogataea angusta [14] | Saccharomyces cerevisiae [15] | Saccharomyces cerevisiae [16] | Ogataea angusta [17] | Ogataea angusta [18] | Saccharomyces cerevisiae [19] | Saccharomyces cerevisiae [20] | Saccharomyces cerevisiae [21] | Ogataea angusta [22] | Ogataea angusta [23] | Ogataea angusta [24] | Ogataea angusta [25] | Ogataea angusta [26] | Ogataea angusta [27] | Saccharomyces cerevisiae [28]

COc1ccc(/C=C/C(=O)c2ccc(Cl)cc2)cc1O
> 40 µg/mL: Ogataea angusta [1] | Kluyveromyces lactis [2] | Ogataea angusta [3] | Saccharomyces cerevisiae [4] | Ogataea angusta [5] | Saccharomyces cerevisiae [6] | Ogataea angusta [7] | Saccharomyces cerevisiae [8] | Ogataea angusta [9] | Saccharomyces cerevisiae [10] | Kluyveromyces lactis [11] | Kluyveromyces lactis [12] | Ogataea angusta [13] | Ogataea angusta [14] | Saccharomyces cerevisiae [15] | Saccharomyces cerevisiae [16] | Ogataea angusta [17] | Ogataea angusta [18] | Saccharomyces cerevisiae [19] | Saccharomyces cerevisiae [20] | Saccharomyces cerevisiae [21] | Ogataea angusta [22] | Ogataea angusta [23] | Ogataea angusta [24] | Ogataea angusta [25] | Ogataea angusta [26] | Ogataea angusta [27] | Saccharomyces cerevisiae [28]

O=C(/C=C/c1ccc([N+](=O)[O-])cc1)c1ccc(Cl)cc1
> 40 µg/mL: Ogataea angusta [1] | Kluyveromyces lactis [2] | Ogataea angusta [3] | Saccharomyces cerevisiae [4] | Ogataea angusta [5] | Saccharomyces cerevisiae [6] | Ogataea angusta [7] | Saccharomyces cerevisiae [8] | Ogataea angusta [9] | Saccharomyces cerevisiae [10] | Kluyveromyces lactis [11] | Kluyveromyces lactis [12] | Ogataea angusta [13] | Ogataea angusta [14] | Saccharomyces cerevisiae [15] | Saccharomyces cerevisiae [16] | Ogataea angusta [17] | Ogataea angusta [18] | Saccharomyces cerevisiae [19] | Saccharomyces cerevisiae [20] | Saccharomyces cerevisiae [21] | Ogataea angusta [22] | Ogataea angusta [23] | Ogataea angusta [24] | Ogataea angusta [25] | Ogataea angusta [26] | Ogataea angusta [27] | Saccharomyces cerevisiae [28]

O=C(/C=C/C=C/c1ccccc1)c1ccc(Cl)cc1
> 40 µg/mL: Ogataea angusta [1] | Kluyveromyces lactis [2] | Ogataea angusta [3] | Saccharomyces cerevisiae [4] | Ogataea angusta [5] | Saccharomyces cerevisiae [6] | Ogataea angusta [7] | Saccharomyces cerevisiae [8] | Ogataea angusta [9] | Saccharomyces cerevisiae [10] | Kluyveromyces lactis [11] | Kluyveromyces lactis [12] | Ogataea angusta [13] | Ogataea angusta [14] | Saccharomyces cerevisiae [15] | Saccharomyces cerevisiae [16] | Ogataea angusta [17] | Ogataea angusta [18] | Saccharomyces cerevisiae [19] | Saccharomyces cerevisiae [20] | Saccharomyces cerevisiae [21] | Ogataea angusta [22] | Ogataea angusta [23] | Ogataea angusta [24] | Ogataea angusta [25] | Ogataea angusta [26] | Ogataea angusta [27] | Saccharomyces cerevisiae [28]

O=C(/C=C/c1ccc(Cl)cc1)c1ccc(Cl)cc1 [4',4-DICHLOROCHALCONE]
> 40 µg/mL: Ogataea angusta [1] | Kluyveromyces lactis [2] | Ogataea angusta [3] | Saccharomyces cerevisiae [4] | Ogataea angusta [5] | Saccharomyces cerevisiae [6] | Ogataea angusta [7] | Saccharomyces cerevisiae [8] | Ogataea angusta [9] | Saccharomyces cerevisiae [10] | Kluyveromyces lactis [11] | Kluyveromyces lactis [12] | Ogataea angusta [13] | Ogataea angusta [14] | Saccharomyces cerevisiae [15] | Saccharomyces cerevisiae [16] | Ogataea angusta [17] | Ogataea angusta [18] | Saccharomyces cerevisiae [19] | Saccharomyces cerevisiae [20] | Saccharomyces cerevisiae [21] | Ogataea angusta [22] | Ogataea angusta [23] | Ogataea angusta [24] | Ogataea angusta [25] | Ogataea angusta [26] | Ogataea angusta [27] | Saccharomyces cerevisiae [28]
